Measured values taken from ChEMBL document CHEMBL5724801, “EUbOPEN Chemogenomics Library - Multiplex” (2024).
Values joined by “and” are separate entries in the source; they are usually repeats but may differ in a detail not shown here. Equal values may be shown once.

tested on: HEK-293T; assay: Multiplex assay against HEK293T; type: toxicity, cell-based; details: human, 12 h, 1 µM, compound concentration 1 uM
How it was run: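 Per cents of healthy-nucleus cells form the tubulin, mitochondrial-mass and membrane-permeability phenotype values. Live cells were stained at seeding with Hoechst33342, BioTracker Green Microtubule Cytoskeleton Dye, MitoTracker Red and Annexin V Alexa Fluor 680. After compound addition they were imaged on a CQ1 microscope at 37°C and 5% CO2, and CellPathfinder machine-learning gating split them into Hoechst high-intensity objects or normal cells, normal cells into healthy, pyknosed or fragmented nuclei, and pyknosed cells into mitotic or apoptotic.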

Row | Structure (SMILES) | Population Apoptotic (%) | Population Fragmented Nuclei (%) | Population Healthy Nuclei (%) | Population Hoechst High Intensity Objects (%) | Population Membrane Permeable-Phenotype (%) | Population Mitochondria Different-Phenotype (%) | Population Mitotic Cells (%) | Population Normal (%) | Population Pyknosed Nuclei (%) | Population Tubulin-Different-Phenotype (%)
1 | CN1CCN2c3ncccc3Cc3ccccc3C2C1 (stereo not drawn) [MIRTAZAPINE] | 58% and 51% | 4% and 3% | 88% and 79% | 5% and 7% | 0% | 41% and 68% | 41% and 48% | 94% and 92% | 7% and 17% | 22% and 21%
2 | CCn1c(-c2nc3cc(C(=O)N4CCCC(N)C4)ccc3n2C)cc2ccccc21.Cl (stereo not drawn) | – | 9% and 5% and 1.84% and 3.31% | – | 7% and 6% and 0% | 0% | 52% [middle of 4 runs] | 87.4% [middle of 4 runs] | 92% and 93% and 100% | – | –
3 | S=c1[nH]nc(-c2cccs2)n1-c1ccccc1 | 14.62% and 11.2% | 2.05% and 4.52% | – | 1.01% and 0% | 0% and 4.35% | 35.03% and 21.74% | 85.38% and 88.8% | 98.99% and 100% | 44.37% and 80.65% | –
4 | O=C1N=C(NCc2cccs2)S/C1=C\c1ccc2ncccc2c1 | 11.2% and 8.04% | 4.18% and 2.19% | – | 0% | 0% | 30.06% and 18.18% | 88.8% and 91.96% | 100% | 40.19% and 81.75% | –

same assay, conditions: human, 12 h, 1 µM, compound concentration 1 uM

Row | Structure (SMILES) | Total Cell Count
5 | CN1CCN2c3ncccc3Cc3ccccc3C2C1 (stereo not drawn) [MIRTAZAPINE] | 402 and 329
6 | CCn1c(-c2nc3cc(C(=O)N4CCCC(N)C4)ccc3n2C)cc2ccccc21.Cl (stereo not drawn) | 351 [middle of 4 runs]
7 | S=c1[nH]nc(-c2cccs2)n1-c1ccccc1 | 296 and 155
8 | O=C1N=C(NCc2cccs2)S/C1=C\c1ccc2ncccc2c1 | 311 and 137

same assay, conditions: human, 12 h, 10 µM, compound concentration 10 uM

Row | Structure (SMILES) | Population Apoptotic (%) | Population Fragmented Nuclei (%) | Population Healthy Nuclei (%) | Population Hoechst High Intensity Objects (%) | Population Membrane Permeable-Phenotype (%) | Population Mitochondria Different-Phenotype (%) | Population Mitotic Cells (%) | Population Normal (%) | Population Pyknosed Nuclei (%) | Population Tubulin-Different-Phenotype (%)
9 | CN1CCN2c3ncccc3Cc3ccccc3C2C1 (stereo not drawn) [MIRTAZAPINE] | 45% and 47% | 9% and 5% | 75% and 79% | 6% | 0% and 1% | 49% and 64% | 54% and 52% | 93% | 15% | 43% and 36%
10 | CCn1c(-c2nc3cc(C(=O)N4CCCC(N)C4)ccc3n2C)cc2ccccc21.Cl (stereo not drawn) | – | 8% and 6% and 2.45% and 0.66% | – | 8% [middle of 4 runs] | 0% and 0.78% | – | 46% and 86.32% and 69.7% | 88% and 91% and 99.7% and 100% | – | 66.67% [middle of 4 runs]
11 | S=c1[nH]nc(-c2cccs2)n1-c1ccccc1 | 8.82% and 18.42% | 0.89% and 2.82% | – | 0% | 0% | – | 91.18% and 81.58% | 100% | 40.24% and 80.28% | 9.05% and 25%
12 | O=C1N=C(NCc2cccs2)S/C1=C\c1ccc2ncccc2c1 | 10.71% and 8.85% | 2.55% and 5.49% | 68.88% and 25.61% | 0% | 1.48% and 0% | 19.26% and 9.52% | 89.29% and 91.15% | 100% | 28.57% and 68.9% | 25.93% and 59.52%

same assay, conditions: human, 12 h, 10 µM, compound concentration 10 uM

Row | Structure (SMILES) | Total Cell Count
13 | CN1CCN2c3ncccc3Cc3ccccc3C2C1 (stereo not drawn) [MIRTAZAPINE] | 228 and 240
14 | CCn1c(-c2nc3cc(C(=O)N4CCCC(N)C4)ccc3n2C)cc2ccccc21.Cl (stereo not drawn) | 398 [middle of 4 runs]
15 | S=c1[nH]nc(-c2cccs2)n1-c1ccccc1 | 338 and 142
16 | O=C1N=C(NCc2cccs2)S/C1=C\c1ccc2ncccc2c1 | 392 and 164

same assay, conditions: human, 24 h, 1 µM, compound concentration 1 uM

Row | Structure (SMILES) | Population Apoptotic (%) | Population Fragmented Nuclei (%) | Population Healthy Nuclei (%) | Population Hoechst High Intensity Objects (%) | Population Membrane Permeable-Phenotype (%) | Population Mitochondria Different-Phenotype (%) | Population Mitotic Cells (%) | Population Normal (%) | Population Pyknosed Nuclei (%) | Population Tubulin-Different-Phenotype (%)
17 | CN1CCN2c3ncccc3Cc3ccccc3C2C1 (stereo not drawn) [MIRTAZAPINE] | 33% and 42% | 9% and 6% | 80% and 79% | 3% and 6% | 0% | 35% and 47% | 66% and 57% | 97% and 93% | 10% and 14% | 18% and 17%
18 | CCn1c(-c2nc3cc(C(=O)N4CCCC(N)C4)ccc3n2C)cc2ccccc21.Cl (stereo not drawn) | – | 9% and 1.41% and 1.3% | 79% [middle of 4 runs] | 6% and 4% and 0.2% and 0% | 0% and 1.42% and 4.76% | 37% [middle of 4 runs] | 64% and 60% and 92.7% and 77.27% | 93% and 95% and 99.8% and 100% | – | 22% and 14% and 16.24% and 11.9%
19 | S=c1[nH]nc(-c2cccs2)n1-c1ccccc1 | 11.36% and 17.16% | 1.73% and 2.2% | – | 0.76% and 0% | 0.26% and 2.27% | 13.46% and 15.91% | 88.64% and 82.84% | 99.24% and 100% | 25.38% and 73.63% | 8.97% and 6.82%
20 | O=C1N=C(NCc2cccs2)S/C1=C\c1ccc2ncccc2c1 | 19.59% and 9.09% | 2.82% and 3.6% | 74.35% and 33.09% | 0% | 0.63% and 2.17% | 8.54% and 19.57% | 80.41% and 90.91% | 100% | 22.82% and 63.31% | 10.76% and 13.04%

same assay, conditions: human, 24 h, 1 µM, compound concentration 1 uM

Row | Structure (SMILES) | Total Cell Count
21 | CN1CCN2c3ncccc3Cc3ccccc3C2C1 (stereo not drawn) [MIRTAZAPINE] | 601 and 373
22 | S=c1[nH]nc(-c2cccs2)n1-c1ccccc1 | 524 and 182

same assay, conditions: human, 24 h, 10 µM, compound concentration 10 uM

Row | Structure (SMILES) | Population Apoptotic (%) | Population Fragmented Nuclei (%) | Population Healthy Nuclei (%) | Population Hoechst High Intensity Objects (%) | Population Membrane Permeable-Phenotype (%) | Population Mitochondria Different-Phenotype (%) | Population Mitotic Cells (%) | Population Normal (%) | Population Pyknosed Nuclei (%) | Population Tubulin-Different-Phenotype (%)
23 | CN1CCN2c3ncccc3Cc3ccccc3C2C1 (stereo not drawn) [MIRTAZAPINE] | 44% and 32% | 9% and 5% | 78% and 80% | 3% and 5% | 0% | 40% and 44% | 55% and 67% | 96% and 94% | 12% and 13% | 28% and 18%
24 | CCn1c(-c2nc3cc(C(=O)N4CCCC(N)C4)ccc3n2C)cc2ccccc21.Cl (stereo not drawn) | 51% and 40% and 33.59% and 49.56% | – | – | 12% and 9% and 0% | 1% and 0% and 0.79% | 72% [middle of 4 runs] | 48% and 59% and 66.41% and 50.44% | 87% and 90% and 100% | – | 64% and 58% and 63.64% and 33.33%
25 | S=c1[nH]nc(-c2cccs2)n1-c1ccccc1 | 17.95% and 22% | 1.78% and 2.9% | – | 0% | 0.53% and 0% | 11.35% and 2.94% | 82.05% and 78% | 100% | – | 9.76% and 8.82%
26 | O=C1N=C(NCc2cccs2)S/C1=C\c1ccc2ncccc2c1 | 34.38% and 21.57% | 2.01% and 4.43% | 73.87% and 31.01% | 0% | 0% and 4.08% | 26.19% and 16.33% | 65.62% and 78.43% | 100% | 24.12% and 64.56% | 55.78% and 20.41%

same assay, conditions: human, 24 h, 10 µM, compound concentration 10 uM

Row | Structure (SMILES) | Total Cell Count
27 | CN1CCN2c3ncccc3Cc3ccccc3C2C1 (stereo not drawn) [MIRTAZAPINE] | 274 and 314
28 | O=C1N=C(NCc2cccs2)S/C1=C\c1ccc2ncccc2c1 | 398 and 158

same assay, conditions: human, 48 h, 1 µM, compound concentration 1 uM

Row | Structure (SMILES) | Population Apoptotic (%) | Population Fragmented Nuclei (%) | Population Healthy Nuclei (%) | Population Hoechst High Intensity Objects (%) | Population Membrane Permeable-Phenotype (%) | Population Mitochondria Different-Phenotype (%) | Population Mitotic Cells (%) | Population Normal (%) | Population Pyknosed Nuclei (%) | Population Tubulin-Different-Phenotype (%)
29 | CN1CCN2c3ncccc3Cc3ccccc3C2C1 (stereo not drawn) [MIRTAZAPINE] | 23% and 44% | 11% and 13% | 82% and 80% | 2% and 3% | 1% and 0% | 19% and 21% | 76% and 55% | 97% and 96% | 6% | 13% and 9%
30 | CCn1c(-c2nc3cc(C(=O)N4CCCC(N)C4)ccc3n2C)cc2ccccc21.Cl (stereo not drawn) | – | 12% [middle of 4 runs] | 79% and 81% and 86.51% and 57.44% | 5% and 4% and 0% | 1% and 0% and 6.55% and 0.89% | 28% [middle of 4 runs] | 79% and 85% and 95.24% and 75.9% | 94% and 95% and 100% | – | –
31 | S=c1[nH]nc(-c2cccs2)n1-c1ccccc1 | – | 2.52% and 0.96% | 87.46% and 66.83% | 0.07% and 0% | 4.24% and 5.04% | 13.4% and 16.55% | 94.07% and 77.61% | 99.93% and 100% | – | –
32 | O=C1N=C(NCc2cccs2)S/C1=C\c1ccc2ncccc2c1 | 12.66% and 16.95% | 2.96% and 1.01% | 86.89% and 69.35% | 0% and 0.5% | 4.14% and 2.17% | 20.41% and 24.64% | 87.34% and 83.05% | 100% and 99.5% | 10.15% and 29.65% | –

same assay, conditions: human, 48 h, 1 µM, compound concentration 1 uM

Row | Structure (SMILES) | Total Cell Count
33 | CN1CCN2c3ncccc3Cc3ccccc3C2C1 (stereo not drawn) [MIRTAZAPINE] | 885 and 562

same assay, conditions: human, 48 h, 10 µM, compound concentration 10 uM

Row | Structure (SMILES) | Population Apoptotic (%) | Population Fragmented Nuclei (%) | Population Healthy Nuclei (%) | Population Hoechst High Intensity Objects (%) | Population Membrane Permeable-Phenotype (%) | Population Mitochondria Different-Phenotype (%) | Population Mitotic Cells (%) | Population Normal (%) | Population Pyknosed Nuclei (%) | Population Tubulin-Different-Phenotype (%)
34 | CN1CCN2c3ncccc3Cc3ccccc3C2C1 (stereo not drawn) [MIRTAZAPINE] | 31% and 30% | 14% and 11% | 74% and 81% | 2% and 3% | 0% | 36% and 30% | 68% and 69% | 97% and 96% | 10% and 7% | 20% and 12%
35 | CCn1c(-c2nc3cc(C(=O)N4CCCC(N)C4)ccc3n2C)cc2ccccc21.Cl (stereo not drawn) | 50% and 52% and 28.06% and 40.68% | – | 73% and 79% and 77.55% and 60.49% | – | 0% and 1.26% and 2.04% | 65% and 71% and 79.5% and 83.67% | 49% and 47% and 71.94% and 59.32% | 84% and 91% and 99.86% and 97.59% | – | –
36 | S=c1[nH]nc(-c2cccs2)n1-c1ccccc1 | 10.32% and 16.67% | 2.79% and 3.68% | 86.89% and 63.19% | 0% | 5.38% and 1.94% | 11.04% and 20.39% | 89.68% and 83.33% | 100% | – | –
37 | O=C1N=C(NCc2cccs2)S/C1=C\c1ccc2ncccc2c1 | 37.04% and 39.66% | 1.79% and 5.23% | 91.3% and 56.86% | 0% | 0.84% and 2.3% | 87.68% and 60.92% | 62.96% and 60.34% | 100% | – | –

same assay, conditions: human, 48 h, 10 µM, compound concentration 10 uM

Row | Structure (SMILES) | Total Cell Count
38 | CN1CCN2c3ncccc3Cc3ccccc3C2C1 (stereo not drawn) [MIRTAZAPINE] | 390 and 521
39 | O=C1N=C(NCc2cccs2)S/C1=C\c1ccc2ncccc2c1 | 391 and 153
